Source: PubChem
Many of the other results were omitted from the sample, so hits are more common in it than they were.
RORa inhibitor: inhibitors of orphan receptor RORA, primary screen, cell-based, luminescence; Nuclear receptor ROR-alpha (Homo sapiens), P35398; CHO-K1 Gal4-RORA LBD luciferase reporter; inhibition, % at 10 µM; 65,000 tested, 0.43% active; AID 561, 2006;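 active = inhibition above the mean of all tested compounds plus 3 SD, cut at about 52% in these data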
Target sequence (P35398 whole entry, looked up, the tested form may be a part): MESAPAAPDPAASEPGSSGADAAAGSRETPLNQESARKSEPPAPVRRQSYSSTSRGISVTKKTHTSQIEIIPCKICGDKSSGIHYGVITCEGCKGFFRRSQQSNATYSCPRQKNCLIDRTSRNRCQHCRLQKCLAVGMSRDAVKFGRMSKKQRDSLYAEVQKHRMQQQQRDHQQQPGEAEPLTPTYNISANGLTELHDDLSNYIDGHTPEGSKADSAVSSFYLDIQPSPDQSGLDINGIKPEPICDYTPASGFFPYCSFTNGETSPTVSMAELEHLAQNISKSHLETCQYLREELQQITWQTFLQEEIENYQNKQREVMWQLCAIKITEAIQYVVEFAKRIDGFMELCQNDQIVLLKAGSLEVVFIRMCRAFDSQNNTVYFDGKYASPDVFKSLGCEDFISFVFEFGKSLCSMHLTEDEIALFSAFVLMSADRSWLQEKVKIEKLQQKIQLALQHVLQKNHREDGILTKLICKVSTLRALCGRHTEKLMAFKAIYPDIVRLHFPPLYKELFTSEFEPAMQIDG
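test system = CHO-K1 Gal4-RORA LBD luciferase reporter cells | dosing = 10 µM single point | times = 20 h compound treatment, 37 °C | signal = luciferase luminescence | read-out = % inhibition of basal luciferase versus +RORA/-RORA DMSO controls | benchmarks = mock-transfected cells as 100%, +RORA DMSO cells as 0% | replicates = tested once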
A number is an active result; n = inactive.

SMILES | RORa inhibitor
CCOc1ccc(-c2cc(CCCC(=O)NCCc3ccc(OC)c(OC)c3OC)no2)cc1 | 57
O=C(c1ccc(Cn2c(=O)[nH]c3ccccc3c2=O)cc1)N1CCN(c2ccccc2)CC1 | n
Cc1cc(C)c(-c2cc(C(F)(F)F)no2)c(=O)[nH]1 | n
O=c1cc(N2CCc3ccccc32)[nH]c(=O)n1Cc1ccc(F)cc1 | n
CCC1SC2=NC(C)=C(C(=O)OC)C(c3cccs3)N2C1=O (configuration not stated) | n
c1ccc(-c2nnc(N3CCN(c4ccccn4)CC3)c3ccccc23)cc1 | n
O=C(CSc1nnnn1C1CC2CCC1C2)Nc1ccnc2ccccc12 (configuration not stated) | 85
CC1CCN(C(=O)C(NS(=O)(=O)c2cccc3nsnc23)c2ccccc2)CC1 (configuration not stated) | n
Cc1nc2c(ccc3nc(NC(=O)c4ccc5c(c4)OCCO5)sc32)s1 | n
O=C(O)c1cccc(S(=O)(=O)N2CCOCC2)c1 | n
O=C(COc1ccccc1)Nc1nc2ccccc2[nH]1 | n
COc1cc2c(cc1OC)CN(C(=O)COc1ccc(C)c(C)c1)CC2 | n
O=C(O)[C@H](Cc1ccccc1)NC(=O)N1CCOCC1 | n
CCC(C)c1cc(S(=O)(=O)N2CCOCC2)ccc1OC (configuration not stated) | n
Nc1nnnn1/N=C/C(Br)=C/c1ccccc1 | 77
O=C(CSc1nnc(-c2cccnc2)n1-c1ccccc1)Nc1ccc2c(c1)OCO2 | n
COc1ccc2c(c1)[nH]c1c(N3CCN(Cc4ccc5c(c4)OCO5)CC3)ncnc12 | 72
COC(=O)c1nnn(CC(=O)Nc2cccc(Cl)c2)c1C(=O)OC | n
O=C(CSc1nnnn1C1CCCCC1)NCc1ccc2c(c1)OCO2 | n
c1ccc2c(c1)CCN(c1ncnc3c1[nH]c1ccccc13)C2 | 89
CCCCC(=O)Nc1ccc(NC(=O)c2cc(OC)c(OC)c(OC)c2)cn1 | n
CC1CCN(C(=O)CN2C(=O)c3ccccc3S2(=O)=O)CC1 | n
O=C(c1ccc2c(c1)c(=O)oc1ccccc12)N1CCCCC1 | n
COc1ccc2c(-c3ccccc3)cc3nnnn3c2c1 | n
CC(=O)NS(=O)(=O)c1ccc(NC(=O)CCC2CCCC2)cc1 | n
SMILES | RORa inhibitor
CCOC(=O)c1cnn(-c2ccccn2)c1N | n
CCOC(=O)C1=C(C)SC2=NS(=O)(=O)CCN21 | n
Oc1c(CN2CCN(c3ccccn3)CC2)cc(Cl)c2cccnc12 | 60
CS(=O)c1nc(-c2ccc(Br)cc2)cc(-c2ccccc2)c1C#N (configuration not stated) | 58
CC(=O)Nc1ccc(-n2c(C)nc(=O)c(-c3ccccc3)c2C)cc1 | n
CC1(C)CC(=O)C=C(Nc2ccc(S(N)(=O)=O)cc2)C1 | n
OC(CCN1CCOCC1)(c1ccc(Cl)cc1)C1CCCCC1 (configuration not stated) | n
Cc1nc(SCC(=O)Nc2c(C)n(C)n(-c3ccccc3)c2=O)n[nH]1 | n
Cc1cc(C)c(C)c(S(=O)(=O)NCc2cccnc2)c1C | n
CCCn1nnnc1SCC(=O)N(C(C)C)C(C)C | n
CCc1ccc(-n2c(O)cnc2Nc2nc(C)cc(C)n2)cc1 | n
CCOC(=O)Cc1csc(NC(=O)CSc2nc3cccnc3n2CC)n1 | n
COc1ccc(S(=O)(=O)N(C)CC(=O)N2CCC(C)CC2)cc1Cl | n
COc1ccc(C2(C(=O)NCC3CCCO3)CCOCC2)cc1 (configuration not stated) | n
COc1ccc(C(=O)c2ccccc2)c(O)c1 | n
CCOC(=O)N1CCC(=C2c3ccc(Cl)cc3CCc3cccnc32)CC1 | n
COCCn1nnnc1C(c1ccc(C)cc1)N1CCN(Cc2ccc3c(c2)OCO3)CC1 (configuration not stated) | n
O=c1c2[nH]c3ccccc3c2ncn1C1CCCCC1 | n
Cc1nnc(SCC(=O)Nc2ccc3c(c2)COC3=O)n1-c1ccccc1 | n
O=C(NCc1ccc2c(c1)OCO2)C1CC(=O)N(c2ccc(O)cc2)C1 (configuration not stated) | n
COCCCNC(=O)C1CCN(c2nc(C)cc(C)n2)CC1 | n
Cc1ccccc1C(=O)Nc1ccc(Br)cn1 | n
Oc1ccc(-c2nnc(SCC3CCCCC3)o2)cc1 | n
CCOC(=O)c1[nH]c(C)c(C(=O)Nc2ccccc2F)c1C | n
Cc1oc(-c2cccc(Cl)c2)nc1CN1CCC(C(=O)NCCCN2CCCC2=O)CC1 | n
SMILES | RORa inhibitor
COc1cccc(OC)c1-c1nn2c(-c3ccccc3Cl)nnc2s1 | n
Cc1ccc(S(=O)(=O)NCc2ccncc2)cc1 | 56
O=C(NCC1CCCO1)C1CC(=O)N(C2CCCCCC2)C1 (configuration not stated) | n
C/C(=C\C(=O)c1ccc(C)o1)Nc1ccc(C(=O)O)cc1C | n
Cc1ccc(-n2c(CSc3nc(C)cc(C)n3)nnc2SCC(=O)Nc2nccs2)cc1 | n
C/C(N)=C(/C#N)C(=O)COC(=O)c1cc(C)n(-c2ccc(F)cc2)c1C | n
O=C(CSc1nnc(Cn2nnc3ccccc32)o1)N(Cc1ccc(F)cc1)c1ccccc1 | 71
Cc1ccc(-c2nnc(Nc3ccccc3)o2)cc1 | 61
O=C(NC1CC1)c1ccc(-c2nc3ccccc3s2)s1 | 81
CC(C)OC(=O)CSc1nnnn1-c1ccc2c(c1)OCCO2 | n
COc1ccc(NC(=O)Nc2cccc(OC)c2)cc1 | n
COc1ccc(O)c(C(=O)CC(=O)c2ccc(F)cc2)c1 | 58
CCOC(=O)N1CCN(C(=O)CCc2ccc(S(=O)(=O)NCCc3ccccc3)cc2)CC1 | n
O=C(CSCC(=O)NCc1ccco1)NCc1ccco1 | n
CC1(C)N=C(c2ccc(Cl)cc2Cl)C(=O)N1 | n
Cc1cc(C)c(NC(=O)Cn2c(=O)n(Cc3ccco3)c(=O)c3ccccc32)c(C)c1 | n
CCOC(=O)c1[nH]c(C)c(C(=O)Nc2ccccc2C)c1C | n
COc1cc(-c2nnc(COc3ccc4ccccc4c3)o2)cc(OC)c1OC | n
CCOC(=O)c1cccc(NC(=O)C(NS(=O)(=O)c2ccc3c(c2)CCN3C(C)=O)C(C)C)c1 (configuration not stated) | n
CCCn1c(N)c(Sc2ccc(Cl)cc2)c(=O)n(CCC)c1=O | n
Nc1c(Br)cc2oc(-c3ccccc3)nc2c1Br | n
CC1CCCN(S(=O)(=O)c2ccc3c(c2)CCN3C(=O)C2CCC2)C1 (configuration not stated) | n
Cc1ccc(-c2cc3c(nn2)-c2ccccc2C3=O)cc1 | 83
Cn1c(=O)oc2cc(S(=O)(=O)NCC3CCCO3)ccc21 (configuration not stated) | n
CCOC(=O)Nc1ccc2c(c1)N(C(=O)N1CCN(C)CC1)c1ccccc1S2 | n
